These results are taken from the M2OR odorant receptor database.

For the assay, the target named is T1, OR10J5 (Homo sapiens) (UniProt Q8NHC4).
T1 sequence (whole entry): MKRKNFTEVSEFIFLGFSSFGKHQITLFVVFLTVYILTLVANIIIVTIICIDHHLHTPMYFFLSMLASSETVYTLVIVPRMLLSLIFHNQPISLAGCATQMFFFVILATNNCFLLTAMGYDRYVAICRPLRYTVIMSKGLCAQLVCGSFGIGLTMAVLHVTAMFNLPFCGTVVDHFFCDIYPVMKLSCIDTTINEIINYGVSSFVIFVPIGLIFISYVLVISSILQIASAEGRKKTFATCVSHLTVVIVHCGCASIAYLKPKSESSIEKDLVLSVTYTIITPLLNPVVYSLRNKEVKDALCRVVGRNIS
The settings on record: stereoisomer not certain. The method in brief: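 Each entry records the cell line, G-protein, co-transfected protein and tags used. Methods varied with the source, often transient luciferase assays in mammalian cell lines. A receptor–molecule pair is called responsive (active) if the original authors judged its signal statistically different from baseline and non-responsive (inactive) otherwise.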

On to `CCCCCO`, for which the “odorant receptor agonist call” value is “inactive”.
